30 molecules from ChEMBL document CHEMBL1123873, “N-(heterocyclic alkyl)pyrido[2,1-b]quinazoline-8-carboxamides as orally active antiallergy agents” (J Med Chem, 1987) can be followed below.

The species named for assay [1] is Cavia porcellus. Nature of the assay: Evaluated for inhibition of slow reacting substance of anaphylaxis (SRS-A) induced contractions in guinea pig ileum strips. The class given is functional. In outline:
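Guinea pig ileum strips were contracted with SRS-A at 5.0 units/mL, the level giving 50% of maximal contraction. Each compound was tested in duplicate at three concentrations giving 10–90% inhibition. IC50 was obtained by linear regression.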

Assay [2] deals with T1, Thromboxane-A synthase (Homo sapiens, UniProt P24557).
T1 sequence (P24557 whole entry): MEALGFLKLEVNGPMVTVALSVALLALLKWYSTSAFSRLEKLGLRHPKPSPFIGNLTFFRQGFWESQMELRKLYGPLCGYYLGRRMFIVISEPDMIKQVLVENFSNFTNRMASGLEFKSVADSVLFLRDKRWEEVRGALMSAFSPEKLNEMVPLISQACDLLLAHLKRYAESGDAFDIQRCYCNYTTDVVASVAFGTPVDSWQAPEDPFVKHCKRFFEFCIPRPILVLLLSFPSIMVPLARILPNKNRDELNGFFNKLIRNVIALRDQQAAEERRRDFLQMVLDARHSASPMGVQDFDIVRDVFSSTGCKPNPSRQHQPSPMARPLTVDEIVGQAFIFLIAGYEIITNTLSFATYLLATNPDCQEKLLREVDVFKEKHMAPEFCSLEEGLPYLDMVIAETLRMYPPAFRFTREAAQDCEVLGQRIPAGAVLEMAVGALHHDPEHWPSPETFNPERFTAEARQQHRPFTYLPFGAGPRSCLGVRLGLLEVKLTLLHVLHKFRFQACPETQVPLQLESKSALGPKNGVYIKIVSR
Nature of the assay: Inhibition of human platelet thromboxane synthase (TXA2) was determined in human platelets. In outline:
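The enzyme source was microsomal fractions of human platelets. Conversion of [14C]PGH2 to [14C]TXB2 ran 2 min at 22 °C and was then stopped. Products were ether-extracted, separated by TLC and counted. Compounds were tested in triplicate at three log-spaced concentrations, and IC50 was obtained by linear regression.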

Assay [3] deals with Rattus norvegicus. Nature of the assay: In vivo inhibition of LTE4 (leukotriene)-induced skin wheal formation in rat.
In assay [4] the test system is Rattus norvegicus. Nature of the assay: In vivo inhibition of LTE4 (leukotriene)-induced skin wheal formation in rat and percent inhibition was reported at 100 mg/Kg administered perorally. Particulars: po.
Assay [5] has as its system Cavia porcellus. Nature of the assay: In vivo inhibition of LTE4 (leukotriene)-induced bronchoconstrictions in guinea pig and percent inhibition was reported at 10 mg/Kg administered intravenously. The class given is functional. The settings on record: iv. In outline: (§1)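 Guinea pigs pretreated with propranolol were challenged with LTE4. The drug was given either 10 mg/kg iv 30 s before challenge or 100 mg/kg orally 2 h before. Bronchoconstriction was scored as percent inhibition versus control animals. Oral ID50 was calculated from varying oral doses.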

Assay [6] concerns Rattus norvegicus. Nature of the assay: In vivo inhibition of LTE4 (leukotriene)-induced skin wheal formation in rat and percent inhibition was reported at 10 mg/Kg administered intravenously. Particulars: iv.
Assay [7] has as its system Cavia porcellus. Nature of the assay: In vivo inhibition of LTE4 (leukotriene)-induced bronchoconstrictions in guinea pig and percent inhibition was reported at 100 mg/Kg administered perorally. The class given is functional. The settings on record: po. In outline: as §1
The test system of assay [8] is Cavia porcellus. Nature of the assay: In vivo inhibition of LTE4 (leukotriene)-induced bronchoconstrictions in guinea pig and ID50 was reported perorally. The class given is functional. In outline:
as §1

For assay [9], the system named is Cavia porcellus. Nature of the assay: (§2) In vivo inhibition of LTE4 (leukotriene)-induced administration. The class given is functional.
Assay [10] concerns Cavia porcellus. Nature of the assay: In vivo inhibition of LTE4 (leukotriene)-induced bronchoconstrictions in guinea pig after oral administration. The class given is functional. In outline:
as §1

Assay [11] has as its system Rattus norvegicus. Nature of the assay: In vivo inhibition of LTE4 (leukotriene)-induced skin wheal formation in rat determined after (iv) administration of a dose of 10 mg/kg.
Assay [12] deals with Rattus norvegicus. Nature of the assay: In vivo inhibition of LTE4 (leukotriene)-induced skin wheal formation in rat determined after (po) administration of a dose of 100 mg/Kg.
In assay [13] the test system is Cavia porcellus. The assay is described as §2. The class given is functional. This is another data set of the same source.
The species entered for assay [14] is Cavia porcellus. Nature of the assay: Ability to inhibit bronchoconstriction induced in actively sensitized guinea pig by antigen-induced de novo biosynthesis of SRS-A. The class given is functional.
Assay [15] relates to Rattus norvegicus. Nature of the assay: In vivo inhibition of LTE4 (leukotriene)-induced skin wheal formation in rat. The source holds these as a separate data set.
The test system of assay [16] is Rattus norvegicus. Nature of the assay: Compound was evaluated in vivo by rat passive cutaneous anaphylaxis test (PCA) after oral administration. The class given is functional.
Assay [17] is filed under the species Cavia porcellus. Nature of the assay: Ability to inhibit bronchoconstriction in guinea pig induced by platelet activating factor.
The species named for assay [18] is Cavia porcellus. Nature of the assay: Ability to inhibit bronchoconstriction in guinea pig induced by histamine.
For assay [19], the system named is Rattus norvegicus. Nature of the assay: Compound was evaluated in vivo by rat passive cutaneous anaphylaxis test (PCA)after oral administration. Particulars: read-out: ID50 (the source's name).

In the case of `COc1ccc2nc3ccc(C(=O)NCCCCc4cccnc4)cn3c(=O)c2c1`, the IC50 came to 10000 nM in assay [1] and 200 nM in [2].

Consider `CC(C)c1ccc2nc3ccc(C(=O)NCCCCc4ccncc4)cn3c(=O)c2c1.Cl.Cl`, for which the IC50 turned out to be 1000 nM in [1], 100 nM in assay [2] and 90 mg/kg in [3]. For the same molecule, the inhibition in vivo (usually the change of the read-out against control, counted positive when it falls) at 100 mg/kg in assay [4] is 63%; in assay [7], 73%. Also, the inhibition in vivo at 10 mg/kg in assay [5] was determined as 89%; in [6], 54%. In addition, the ID50 mg/kg in assay [8] worked out at 57.

`Cc1ccc2nc3ccc(C(=O)NCCCCc4cccnc4)cn3c(=O)c2c1`: the IC50 in assay [1] stood at 5000 nM; in [2], 100 nM.

For the molecule `CC(C)c1ccc2nc3ccc(C(=O)NCCCc4cccnc4)cn3c(=O)c2c1`, the IC50 in [1] is 5000 nM; in assay [2] it was 100 nM.

For the molecule `CC(C)c1ccc2nc3ccc(C(=O)NCCc4cccnc4)cn3c(=O)c2c1`, the results for the IC50 in assay [1] and in [2] were 10000 nM and 4000 nM, respectively.

`CCCc1c(OCC(O)COc2ccc3c(=O)cc(C(=O)O)oc3c2CCC)ccc(C(C)=O)c1O` (centres undefined) [FPL-55712] gave an IC50 in assay [2] of 10000 nM. The inhibition in vivo at 100 mg/kg turned out to be 2% in assay [4] and 23% in assay [7]. Also, the inhibition in vivo at 10 mg/kg was 98% in assay [5] and 88% in assay [6].

On to `O=C(NCCCCc1cccnc1)c1ccc2nc3ccc(Br)cc3c(=O)n2c1`, for which the IC50 in [1] is > 10000 nM; in assay [2] it was 100 nM.

For the molecule `CC(C)c1ccc2nc3ccc(C(=O)NC(C)(C)CCCc4cccnc4)cn3c(=O)c2c1`, the results for the IC50 in [1] and in assay [2] were 5000 nM and 500 nM, respectively.

As to `CC(CCc1cccnc1)NC(=O)c1ccc2nc3ccc(C(C)C)cc3c(=O)n2c1` (centres undefined), the IC50 in assay [1] is 5000 nM; in [2], 300 nM.

With `O=C(NCCCCc1cccnc1)c1ccc2nc3cc4c(cc3c(=O)n2c1)CCCC4`, the IC50 in assay [1] amounted to 9000 nM; in assay [2] it was 300 nM.

In the case of `CC(C)c1ccc2nc3ccc(C(=O)N(C)CCCCc4cccnc4)cn3c(=O)c2c1`, the values for the IC50 in assay [1] and in [2] were 1000 nM and 600 nM, respectively.

Regarding `O=C(NCCCCc1cccnc1)c1ccc2nc3ccc(O)cc3c(=O)n2c1`, the IC50 in assay [1] was 3000 nM; in [2], 50 nM.

Consider `Cc1nccn1CCCCNC(=O)c1ccc2nc3ccc(C(C)C)cc3c(=O)n2c1`, for which the IC50 stood at 9000 nM in assay [1] and 5000 nM in assay [2].

Consider `COc1ccc2c(=O)n3cc(C(=O)NCCCCc4cccnc4)ccc3nc2c1`, for which the IC50 in assay [1] was > 10000 nM; in [2] it was 20 nM.

Consider `O=C(O)c1ccc(OCCn2ccnc2)cc1` [DAZOXIBEN], for which the IC50 in assay [1] was > 10000 nM. Further, the inhibition in vivo at 100 mg/kg amounted to 11% in assay [4] and 81% in assay [7]. The inhibition in vivo at 10 mg/kg in assay [5] came out at 88%; in assay [6], 9%.

On to `Cc1cc2nc3ccc(C(=O)NCCCCc4cccnc4)cn3c(=O)c2cc1C`, for which the IC50 in assay [1] was 7000 nM; in assay [2] it was 100 nM.

Consider `CC(C)Oc1ccc2nc3ccc(C(=O)NCCCCc4cccnc4)cn3c(=O)c2c1`, for which the IC50 in [1] is 10000 nM; in assay [2], 60 nM.

Consider `CC(C)c1ccc2nc3ccc(C(=O)NCCCCc4cccnc4)cn3c(=O)c2c1`, for which the IC50 in assay [1] was found to be 1000 nM; in assay [2], 200 nM; in [3], 70 mg/kg. Also, the results for the Inhibition in [9] and in [13] were 76% and 94%, respectively. The same molecule came in with an ID50 mg/kg in assay [10] of 60. The molecule further registered an inhibition in vivo at 10 mg/kg in [11] of 60%. In [12], this molecule came in with an inhibition in vivo at 100 mg/kg of 61%.

For `CC(C)c1ccc2nc3ccc(C(=O)NCCCCOc4cccnc4)cn3c(=O)c2c1.Cl.Cl`, the IC50 worked out at 800 nM in [1], 50 nM in assay [2] and 100 mg/kg in assay [3]. Moreover, the values for the inhibition in vivo at 100 mg/kg in assay [4] and in assay [7] were 56% and 60%, respectively. Moreover, the results for the inhibition in vivo at 10 mg/kg in [5] and in assay [6] were 94% and 64%, respectively.

Take `CC(C)c1ccc2nc3ccc(C(=O)NCCCCCCCc4cccnc4)cn3c(=O)c2c1`: the values for the IC50 in [1] and in assay [2] were > 10000 nM and 200 nM, respectively.

Consider `CC(C)c1ccc2nc3ccc(C(=O)NCCCCCCc4cccnc4)cn3c(=O)c2c1`, for which the IC50 in [1] worked out at 1000 nM. Further, the inhibition in vivo at 100 mg/kg in assay [4] came out at 62%; in [7], 28%. For the same molecule, the inhibition in vivo at 10 mg/kg in assay [5] is 71%; in [6], 70%.

With `CC(C)c1ccc2nc3ccc(C(=O)NCCCCn4ccnc4)cn3c(=O)c2c1.Cl.Cl`, the ID50 mg/kg in [14] is reported as 50; in assay [16], 20; in [17], 13; in assay [18], 39; in assay [8], 47. In addition, the results for the IC50 in [15], in assay [1] and in [2] were 46 mg/kg, 1000 nM and 200 nM, respectively. Further, the inhibition in vivo at 100 mg/kg came out at 63% in [4] and 87% in assay [7]. Moreover, the inhibition in vivo at 10 mg/kg in [5] came out at 87%; in [6] it was 26%.

For the molecule `CC(C)c1ccc2nc3ccc(C(=O)NCCCCc4cncnc4)cn3c(=O)c2c1`, the IC50 in assay [1] came to 5000 nM; in assay [2] it was 200 nM.

`O=C(NCCCCc1cccnc1)c1ccc2nc3cc(Cl)ccc3c(=O)n2c1`: the IC50 in [1] amounted to 8000 nM; in assay [2], 20 nM.

`CC(C)c1ccc2nc3ccc(C(=O)NCCSCc4cccnc4)cn3c(=O)c2c1`: the IC50 in [1] worked out at 5000 nM; in assay [2] it was 600 nM.

As for `CC(C)c1ccc2nc3ccc(C(=O)NCCCCc4ccccn4)cn3c(=O)c2c1`, the IC50 is 1000 nM in assay [1] and > 10000 nM in [2].

Regarding `CC(C)c1ccc2nc3ccc(C(=O)NCCCCCc4cccnc4)cn3c(=O)c2c1.Cl.Cl`, the IC50 in assay [1] is 1000 nM; in assay [2] it was 100 nM. The results for the Inhibition in [9] and in assay [13] were 21% and 84%, respectively. In assay [4], this molecule came in with an inhibition in vivo at 100 mg/kg of 65%. The same molecule displayed an inhibition in vivo at 10 mg/kg in [6] of 61%.

For `CC(C)c1ccc2nc3ccc(C(=O)O)cn3c(=O)c2c1`, the ED50 in assay [19] worked out at 0.45 mg/kg.

Take `CC(CCCc1cccnc1)NC(=O)c1ccc2nc3ccc(C(C)C)cc3c(=O)n2c1` (centres undefined): the IC50 in [1] amounted to 8000 nM; in assay [2], 1000 nM.

On to `O=C(NCCCCc1cccnc1)c1ccc2nc3ccccc3c(=O)n2c1`, for which the IC50 came out at 5000 nM in assay [1] and 20 nM in assay [2].
